Drawing on ChEMBL document CHEMBL3352487, “Synthesis, antibacterial activity, and biological evaluation of formyl hydroxyamino derivatives as novel potent peptide deformylase inhibitors against drug-resistant bacteria” (Eur J Med Chem, 2014), this text covers MIC for 6 compounds.

≈ marks a conversion by molar mass, not a printed value.

Assay type in all cases: functional
Experiment [1] has as its system Staphylococcus aureus. Briefly: Antimicrobial activity against Staphylococcus aureus after 24 hrs by broth microdilution method. The gist of the method: (§1)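 Broth microdilution following NCCLS M7-A4; ATCC strains and clinical isolates from a provincial hospital.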
On the technique in general: Broth dilution looks for growth in wells or tubes with falling amounts of substance.

Experiment [2] concerns Staphylococcus aureus. The experiment can be described thus: Antimicrobial activity against methicillin-susceptible Staphylococcus aureus after 24 hrs by broth microdilution method. The gist of the method:
as §1

The test system of experiment [3] is Staphylococcus aureus. The experiment can be described thus: Antimicrobial activity against methicillin-resistant Staphylococcus aureus after 24 hrs by broth microdilution method. In outline:
(§2)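 Broth microdilution following NCCLS M7-A4, using ATCC strains and clinical isolates from a provincial hospital.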

Experiment [4] has as its system Staphylococcus epidermidis. Briefly: Antimicrobial activity against methicillin-resistant Staphylococcus epidermidis after 24 hrs by broth microdilution method. The gist of the method: as §2
Experiment [5] deals with Staphylococcus epidermidis. The experiment can be described thus: Antimicrobial activity against methicillin-susceptible Staphylococcus epidermidis after 24 hrs by broth microdilution method. The gist of the method:
as §1

The test system of experiment [6] is Enterococcus faecalis. Briefly: Antimicrobial activity against Enterococcus faecalis after 24 hrs by broth microdilution method. In outline: as §1
In experiment [7] the test system is Moraxella catarrhalis. Briefly: Antimicrobial activity against Moraxella catarrhalis after 24 hrs by broth microdilution method. In outline: as §1
Experiment [8] concerns Streptococcus pneumoniae. Briefly: Antimicrobial activity against penicillin-resistant Streptococcus pneumoniae after 24 hrs by broth microdilution method. In outline:
as §2

In experiment [9] the test system is Staphylococcus epidermidis. Briefly: Antimicrobial activity against Staphylococcus epidermidis after 24 hrs by broth microdilution method. In outline:
as §1

The subject of experiment [10] is Escherichia coli. The experiment can be described thus: Antimicrobial activity against Escherichia coli isolate 1 after 24 hrs by broth microdilution method. The note with it: isolate 1, 24 h. The gist of the method: as §1
Experiment [11] has as its system Escherichia coli. The experiment can be described thus: Antimicrobial activity against Escherichia coli isolate 2 after 24 hrs by broth microdilution method. The note with it: isolate 2, 24 h. The gist of the method:
as §1

The subject of experiment [12] is Staphylococcus aureus. Briefly: Antimicrobial activity against Staphylococcus aureus OXFORD after 24 hrs by broth microdilution method. The gist of the method:
as §2

Experiment [13] concerns Staphylococcus aureus. Briefly: Antimicrobial activity against Staphylococcus aureus WCUH29 after 24 hrs by broth microdilution method. The note with it: WCUH29, 24 h. In outline:
as §1

For experiment [14], the system named is Enterococcus faecalis. The experiment can be described thus: Antimicrobial activity against Enterococcus faecalis Isolate 1 after 24 hrs by broth microdilution method. The note with it: Isolate 1, 24 h. In outline: as §1
A further experiment has as its system Enterococcus faecium. The experiment can be described thus: Antimicrobial activity against Enterococcus faecium X7501 after 24 hrs by broth microdilution method. Particulars: X7501, 24 h. In outline: as §1
For experiment [15], the system named is Haemophilus influenzae. The experiment can be described thus: Antimicrobial activity against Haemophilus influenzae Q1 after 24 hrs by broth microdilution method. The note with it: Q1, 24 h. In outline:
as §1

The subject of experiment [16] is Haemophilus influenzae. Briefly: Antimicrobial activity against Haemophilus influenzae H128 after 24 hrs by broth microdilution method. Particulars: H128, 24 h. In outline:
as §1

Experiment [17] relates to Haemophilus influenzae. The experiment can be described thus: Antimicrobial activity against AcrA-deficient Haemophilus influenzae H128 after 24 hrs by broth microdilution method. Particulars: H128, 24 h. In outline: as §1
The subject of experiment [18] is Moraxella catarrhalis. The experiment can be described thus: Antimicrobial activity against Moraxella catarrhalis 1502 after 24 hrs by broth microdilution method. Particulars: Moraxella catarrhalis, 1502, 24 h. In outline: as §1
For experiment [19], the system named is Streptococcus pneumoniae. Briefly: Antimicrobial activity against Streptococcus pneumoniae 1629 after 24 hrs by broth microdilution method. Particulars: Streptococcus pneumoniae, 1629, 24 h. In outline: as §1
The test system of experiment [20] is Streptococcus pneumoniae. Briefly: Antimicrobial activity against Streptococcus pneumoniae N1387 after 24 hrs by broth microdilution method. Particulars: N1387, 24 h. In outline:
as §1

The test system of experiment [21] is Streptococcus pneumoniae. Briefly: Antimicrobial activity against Streptococcus pneumoniae ERY2 after 24 hrs by broth microdilution method. Particulars: ERY2, 24 h. The gist of the method:
as §1

Experiment [22] deals with Escherichia coli. Briefly: Antimicrobial activity against Escherichia coli isolate 3 after 24 hrs by broth microdilution method. Particulars: isolate 3, 24 h. The gist of the method:
as §1

The test system of experiment [23] is Streptococcus pyogenes. Briefly: Antimicrobial activity against Streptococcus pyogenes 1307006P after 24 hrs by broth microdilution method. In outline: as §1
The test system of experiment [24] is Streptococcus pyogenes. The experiment can be described thus: Antimicrobial activity against Streptococcus pyogenes 1308007P after 24 hrs by broth microdilution method. In outline: as §1

For `Cc1cnc(NC(=O)[C@@H]2C[C@H](C)CN2C(=O)[C@H](CC2CCCC2)CN(O)C=O)s1`, the MIC with Staphylococcus aureus [1] amounted to 1 µg/mL (≈ 2.37 µM); against Staphylococcus aureus [2] it was 0.5 µg/mL (≈ 1.18 µM); in the experiment with Staphylococcus aureus [3], 1 µg/mL (≈ 2.37 µM); in experiment [4], 2 µg/mL (≈ 4.73 µM); in experiment [5], 0.25 µg/mL (≈ 0.592 µM); against Enterococcus faecalis [6], 4 µg/mL (≈ 9.47 µM). Moreover, the values for the MIC with Moraxella catarrhalis [7] and in the experiment on Streptococcus pneumoniae [8] were 0.5 µg/mL (≈ 1.18 µM) and 0.03 µg/mL (≈ 0.071 µM), respectively.

For `CCCC[C@H](CN(O)C=O)C(=O)N1C[C@@H](C)C[C@H]1C(=O)Nc1ccc(F)c[n+]1[O-]`, the MIC stood at 0.25 µg/mL (≈ 0.609 µM) against Staphylococcus aureus [1]; 0.25 µg/mL (≈ 0.609 µM) in the experiment with Staphylococcus aureus [2]; 0.25 µg/mL (≈ 0.609 µM) against Staphylococcus aureus [3]; 0.5 µg/mL (≈ 1.22 µM) in [4]; 0.0625 µg/mL (≈ 0.152 µM) in experiment [5]; 4 µg/mL (≈ 9.75 µM) against Enterococcus faecalis [6]. The MIC against Moraxella catarrhalis [7] and in the experiment with Streptococcus pneumoniae [8] was 0.03 µg/mL (≈ 0.0731 µM) in each case.

As to `Cc1cnc(NC(=O)[C@@H]2C[C@H]3CCCC[C@@H]3N2C(=O)[C@H](CC2CCCC2)CN(O)C=O)s1`, the MIC against Staphylococcus aureus [1] is 4 µg/mL (≈ 8.65 µM); against Staphylococcus aureus [2], 4 µg/mL (≈ 8.65 µM); against Staphylococcus aureus [3], 4 µg/mL (≈ 8.65 µM); in experiment [4], 8 µg/mL (≈ 17.3 µM); in experiment [5], 0.5 µg/mL (≈ 1.08 µM); with Enterococcus faecalis [6] it was > 16 µg/mL. For the same compound, the figures for the MIC with Moraxella catarrhalis [7] and against Streptococcus pneumoniae [8] were 0.5 µg/mL (≈ 1.08 µM) and 0.03 µg/mL (≈ 0.0648 µM), respectively.

For `O=CN(O)C[C@@H](CC1CCCC1)C(=O)N1CC=C[C@H]1C(=O)Nc1ccc(F)cc1`, the MIC came to 0.25 µg/mL (≈ 0.62 µM) with Staphylococcus aureus [1]; 0.5 µg/mL (≈ 1.24 µM) in the experiment with Staphylococcus aureus [2]; 0.25 µg/mL (≈ 0.62 µM) in the experiment on Staphylococcus aureus [3]; 1 µg/mL (≈ 2.48 µM) in experiment [9]; 32 µg/mL (≈ 79.3 µM) with Escherichia coli [10]; 64 µg/mL (≈ 159 µM) against Escherichia coli [11]. The MIC was determined as 1 µg/mL (≈ 2.48 µM) against Staphylococcus aureus [12]; 0.125 µg/mL (≈ 0.31 µM) against Staphylococcus aureus [13]; 2 µg/mL (≈ 4.96 µM) in the experiment with Enterococcus faecalis [14]; 1 µg/mL (≈ 2.48 µM) against Enterococcus faecium; 2 µg/mL (≈ 4.96 µM) against Haemophilus influenzae [15]; 2 µg/mL (≈ 4.96 µM) with Haemophilus influenzae [16]. Moreover, the MIC is ≤ 0.06 µg/mL in the experiment with Haemophilus influenzae [17]; ≤ 0.06 µg/mL with Moraxella catarrhalis [18]; 1 µg/mL (≈ 2.48 µM) in the experiment on Streptococcus pneumoniae [19]; 0.5 µg/mL (≈ 1.24 µM) in the experiment with Streptococcus pneumoniae [20]; 1 µg/mL (≈ 2.48 µM) against Streptococcus pneumoniae [21]; 32 µg/mL (≈ 79.3 µM) in the experiment with Escherichia coli [22]. Besides, the MIC with Streptococcus pyogenes [23] and against Streptococcus pyogenes [24] was 0.25 µg/mL (≈ 0.62 µM) throughout.

Consider `C=C1C[C@@H](C(=O)Nc2ccc(F)cn2)N(C(=O)[C@H](CCCC)CN(O)C=O)C1`, for which the MIC in the experiment with Staphylococcus aureus [1] was 0.5 µg/mL (≈ 1.27 µM); against Staphylococcus aureus [2], 1 µg/mL (≈ 2.55 µM); against Staphylococcus aureus [3] it was 0.125 µg/mL (≈ 0.319 µM); in experiment [9], 0.25 µg/mL (≈ 0.637 µM); against Escherichia coli [10], 32 µg/mL (≈ 81.5 µM); in the experiment on Escherichia coli [11] it was > 64 µg/mL. For the same compound, the MIC against Staphylococcus aureus [12] came to 4 µg/mL (≈ 10.2 µM); in the experiment with Staphylococcus aureus [13] it was 0.5 µg/mL (≈ 1.27 µM); in the experiment with Enterococcus faecalis [14], 32 µg/mL (≈ 81.5 µM); against Enterococcus faecium, 4 µg/mL (≈ 10.2 µM); in the experiment with Haemophilus influenzae [15], 16 µg/mL (≈ 40.8 µM); against Haemophilus influenzae [16] it was 16 µg/mL (≈ 40.8 µM). Besides, the MIC in the experiment on Haemophilus influenzae [17] is 0.5 µg/mL (≈ 1.27 µM); in the experiment on Moraxella catarrhalis [18], 0.25 µg/mL (≈ 0.637 µM); in the experiment on Streptococcus pneumoniae [19], 16 µg/mL (≈ 40.8 µM); in the experiment on Streptococcus pneumoniae [20] it was 4 µg/mL (≈ 10.2 µM); against Streptococcus pneumoniae [21] it was 8 µg/mL (≈ 20.4 µM); against Escherichia coli [22] it was > 64 µg/mL. For the same compound, the MIC against Streptococcus pyogenes [23] and in the experiment on Streptococcus pyogenes [24] was 4 µg/mL (≈ 10.2 µM) each time.

In the case of `CCCC[C@H](CN(O)C=O)C(=O)N1C[C@@H](F)C[C@H]1C(=O)Nc1ncc(C)s1`, the MIC in the experiment on Staphylococcus aureus [1] is 8 µg/mL (≈ 20 µM); in the experiment on Staphylococcus aureus [2], 8 µg/mL (≈ 20 µM); in the experiment on Staphylococcus aureus [3], 8 µg/mL (≈ 20 µM); in experiment [4] it was 8 µg/mL (≈ 20 µM); in experiment [5], 4 µg/mL (≈ 9.99 µM); against Enterococcus faecalis [6], > 16 µg/mL. Further, the MIC against Moraxella catarrhalis [7] came out at 0.25 µg/mL (≈ 0.624 µM); in the experiment with Streptococcus pneumoniae [8] it was 0.06 µg/mL (≈ 0.15 µM).
